Results of several laboratories.
Target: Tyrosine-protein kinase Lyn (LYN, Homo sapiens, UniProt P07948)

CCS(=O)(=O)c1cc2cc(C[C@@](O)(CC(C)(C)c3ccc(F)cc3C(N)=O)C(F)(F)F)[nH]c2cn1 has a remaining binding of 100% (cell-free assay, competition with immobilised ligand; 1 µM).
With O=C(NCCCN1CCOCC1)c1ccc(Nc2ncc(Cl)c(-c3ccc(Cl)s3)n2)cc1 the remaining binding was 87% (binding, competition with immobilised ligand; 1 µM).
COCCOc1nc(-c2ccc(Cl)nc2)nc2c1CN(C(=O)c1ncn3ccccc13)CC2 has a remaining binding of 73% (cell-free assay, competition with immobilised ligand; 0.1 µM).
The remaining binding of O=C(NCCCN1CCOCC1)c1ccc(Nc2nccc(-c3cc4ccccc4s3)n2)cc1 is reported as 94% (binding, competition with immobilised ligand; 1 µM).
CC1=C(C#N)C(c2ccc3c(c2)c(NC(=O)c2ccccc2C)nn3C)C(C#N)=C(C)N1 gave a remaining binding of 89% (cell-free assay, competition with immobilised ligand; 1 µM).
For O=C(NCC1CCOCC1)c1n[nH]cc1NC(=O)c1c(F)cccc1F, the remaining binding was 92% (binding, competition with immobilised ligand; 1 µM).
The remaining binding of C[C@@H](c1ccc(-n2cnc3c(N)ncnc32)cc1)N1CCc2nn(C)c(Cc3ccccc3)c2C1=O is reported as 100% (binding, competition with immobilised ligand; 0.1 µM).
With COc1cnc(Nc2cccc(S(N)(=O)=O)c2)nc1N1CCN(c2ccccc2)CC1 the remaining binding was 92% (binding, competition with immobilised ligand; 1 µM).
c1cnn2ncc(-c3ccnc(N4CCC45COC5)n3)c2c1 has a remaining binding of 88% (binding; 1 µM).
For CNC(=O)[C@@H]1CC[C@@H](n2c(-c3ccc4cnccc4c3)nc3ccc(C(=O)NCc4cccc(C(N)=O)c4)cc32)C1, the remaining binding was 95% (binding, competition with immobilised ligand; 1 µM).
With CO[C@@H](C)c1c(Nc2ccc([C@@H](N(C)C(=O)C3CCS(=O)(=O)CC3)C(F)(F)F)cc2)cnc2cc(Cl)nn12 the remaining binding was 97% (cell-free assay, competition with immobilised ligand; 1 µM).
CC1CCCN1c1nccc(-c2cnn3ncccc23)n1 (stereo not drawn) gave a remaining binding of 84% (binding; 1 µM).
With CCN1CCN(Cc2ccc(C(=O)Nc3ccc(C)c(Oc4ccc5c(c4)CC(=O)N5)c3)cc2C(F)(F)F)CC1 the remaining binding was 52% (binding, competition with immobilised ligand; 1 µM).
Cc1ccc(-n2nc(C(C)(C)C)cc2NC(=O)Nc2ccc(-n3c(N)c(C(N)=O)c4nc5ccc(NCCCN)cc5nc43)cc2)cc1 gave a remaining binding of 0.5% (cell-free assay, competition with immobilised ligand; 1 µM).
N[C@H]1CCN(c2nccc(-c3cnn4ncccc34)n2)C1 has a remaining binding of 99% (binding; 1 µM).
For CCCCN(CCCC)C(=O)CN1C[C@@H](c2cc(OC)c3c(c2)OCO3)[C@H](C(=O)O)[C@H]1CC(C)(C)CCC, the remaining binding was 75.1% (cell-free assay, competition with immobilised ligand; 1 µM).
For C[C@H]1CCN(c2nccc(-c3cnn4ncccc34)n2)C1, the remaining binding was 64% (binding; 1 µM).
With O=c1nc(-c2ccccn2)sc2ccccc12 the remaining binding was 100% (cell-free assay, competition with immobilised ligand; 1 µM).
CN(c1nccc(-c2cnn3ncccc23)n1)C1CC1 has a remaining binding of 86% (binding; 1 µM).
The remaining binding of O=C(c1ccc(Nc2ncc(Cl)c(-c3cc4ccccc4s3)n2)cc1)N1CCC(N2CCCC2)CC1 is reported as 83% (binding, competition with immobilised ligand; 1 µM).
The remaining binding of COc1ccnn2ncc(-c3ccnc(N(C)C)n3)c12 is reported as 100% (binding; 1 µM).
The remaining binding of c1cncc(-c2cccc(Nc3nccc(NC4CCCCC4)n3)c2)c1 is reported as 48% (binding, competition with immobilised ligand; 10 µM).
For CCC(=O)N[C@@H]1CC[C@H](C(=O)N(C)c2ccc(-c3nc4ccccc4o3)cc2)C1, the remaining binding was 92% (cell-free assay, competition with immobilised ligand; 1 µM).
The remaining binding of F[C@@H]1CCN(c2nccc(-c3cnn4ncccc34)n2)C1 is reported as 87% (binding; 1 µM).
